How the values were obtained:
Format in all cases: cell-based
[1] = biological target: Sodium-dependent dopamine transporter (Homo sapiens, UniProt Q01959); assay: In vitro displacement of [3H]GBR-12935 from human dopamine transporter expressed in HEK293 cells
Procedure, shortened: (§1)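 Competitive binding using cloned human transporters expressed in HEK-293 cells. NET was labelled with [³H]nisoxetine and DAT with [³H]GBR12935, following a previously published procedure.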

[2] = biological target: Sodium-dependent serotonin transporter (Homo sapiens, UniProt P31645); assay: In vitro displacement of [3H]paroxetine from human serotonin transporter expressed in HEK293 cells
Chain of Sodium-dependent serotonin transporter (P31645 whole entry): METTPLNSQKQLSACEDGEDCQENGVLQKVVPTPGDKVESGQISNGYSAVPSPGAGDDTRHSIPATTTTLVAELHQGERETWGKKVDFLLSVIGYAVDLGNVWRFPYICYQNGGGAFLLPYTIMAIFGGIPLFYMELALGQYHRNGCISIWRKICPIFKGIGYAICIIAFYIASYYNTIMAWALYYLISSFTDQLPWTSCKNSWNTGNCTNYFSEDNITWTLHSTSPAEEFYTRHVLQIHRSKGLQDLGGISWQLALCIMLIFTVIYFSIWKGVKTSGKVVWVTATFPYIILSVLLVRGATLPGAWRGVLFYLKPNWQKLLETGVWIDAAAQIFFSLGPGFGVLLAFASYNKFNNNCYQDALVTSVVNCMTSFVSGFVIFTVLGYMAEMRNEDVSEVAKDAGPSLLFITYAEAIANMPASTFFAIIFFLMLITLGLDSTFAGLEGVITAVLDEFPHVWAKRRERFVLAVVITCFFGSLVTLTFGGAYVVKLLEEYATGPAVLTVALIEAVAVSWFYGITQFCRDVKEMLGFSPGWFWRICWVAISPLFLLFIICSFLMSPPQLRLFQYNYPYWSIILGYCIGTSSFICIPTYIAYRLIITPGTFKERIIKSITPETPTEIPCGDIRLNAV

[3] = biological target: Sodium-dependent noradrenaline transporter (Homo sapiens, UniProt P23975); assay: In vitro displacement of [3H]nisoxetine from human norepinephrine transporter expressed in HEK293 cells; procedure, shortened: as §1
Chain of Sodium-dependent noradrenaline transporter (P23975 whole entry): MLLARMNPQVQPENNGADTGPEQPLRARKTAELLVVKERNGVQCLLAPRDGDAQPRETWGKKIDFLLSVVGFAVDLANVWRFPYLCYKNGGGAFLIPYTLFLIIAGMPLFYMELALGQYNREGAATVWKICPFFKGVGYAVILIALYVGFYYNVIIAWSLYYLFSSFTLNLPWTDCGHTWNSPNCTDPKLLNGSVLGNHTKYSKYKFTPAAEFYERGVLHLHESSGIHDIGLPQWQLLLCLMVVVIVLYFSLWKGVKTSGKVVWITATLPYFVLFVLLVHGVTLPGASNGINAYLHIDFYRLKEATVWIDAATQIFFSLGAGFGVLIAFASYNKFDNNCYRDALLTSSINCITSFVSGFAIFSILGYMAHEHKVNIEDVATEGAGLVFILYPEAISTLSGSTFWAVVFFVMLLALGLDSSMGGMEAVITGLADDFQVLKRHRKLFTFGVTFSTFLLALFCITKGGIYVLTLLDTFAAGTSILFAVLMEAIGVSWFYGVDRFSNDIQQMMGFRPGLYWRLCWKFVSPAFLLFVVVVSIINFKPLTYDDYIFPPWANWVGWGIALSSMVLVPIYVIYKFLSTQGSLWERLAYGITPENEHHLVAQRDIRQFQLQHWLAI

Chain of Sodium-dependent dopamine transporter (Q01959 whole entry): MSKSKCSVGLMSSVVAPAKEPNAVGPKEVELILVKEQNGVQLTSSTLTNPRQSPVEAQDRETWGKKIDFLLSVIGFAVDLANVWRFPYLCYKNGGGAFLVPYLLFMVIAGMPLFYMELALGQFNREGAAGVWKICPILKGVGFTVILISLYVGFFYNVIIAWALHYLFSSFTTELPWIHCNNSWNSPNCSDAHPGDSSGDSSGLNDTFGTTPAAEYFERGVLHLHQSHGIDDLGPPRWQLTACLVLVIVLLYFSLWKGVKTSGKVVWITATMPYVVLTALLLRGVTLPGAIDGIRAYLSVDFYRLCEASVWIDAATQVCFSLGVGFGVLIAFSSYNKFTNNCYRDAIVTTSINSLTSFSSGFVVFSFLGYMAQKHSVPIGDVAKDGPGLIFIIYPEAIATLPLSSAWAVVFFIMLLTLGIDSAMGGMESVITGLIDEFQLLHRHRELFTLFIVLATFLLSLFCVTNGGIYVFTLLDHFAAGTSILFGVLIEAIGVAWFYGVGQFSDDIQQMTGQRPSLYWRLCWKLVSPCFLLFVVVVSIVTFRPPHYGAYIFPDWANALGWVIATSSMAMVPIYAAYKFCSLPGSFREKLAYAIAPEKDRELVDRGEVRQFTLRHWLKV

Which results are given for Cc1ccc(Sc2ccccc2CN)c(N)c1?
Ki [1]: 5.3 µM; Ki [2]: 0.03 µM; Ki [3]: 4.44 µM

From ChEMBL document CHEMBL1145212, “Fluorinated diaryl sulfides as serotonin transporter ligands: synthesis, structure-activity relationship study, and in vivo evaluation of fluorine-18-labeled compounds as PET imaging agents” (J Med Chem, 2005)
